Source: ChEMBL document CHEMBL2434966, “Novel N-4-piperazinyl-ciprofloxacin-chalcone hybrids: synthesis, physicochemical properties, anticancer and topoisomerase I and II inhibitory activity” (Eur J Med Chem, 2013)

How the values were obtained:
UACC-257 = assay: Growth inhibition of human UACC257 cells assessed as cell growth at 10^-5 M after 48 hrs by sulforhodamine B assay; type: functional; settings: UACC-257, 48 h, read-out: Activity
Outline: (§1)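 NCI primary one-dose screen: single concentration of 10^-5 M added to culture, 48 h incubation, SRB protein-dye endpoint. Percent growth of treated cells measured spectrophotometrically against untreated controls.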

SNB-75 = assay: Growth inhibition of human SNB75 cells after 48 hrs by sulforhodamine B assay; type: functional; settings: SNB-75, 48 h; for CC50: read-out: LC50 (the source's name)
Outline: (§2)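 NCI 60-cell panel, five concentrations (10-fold dilutions, 0.01–100 µM), 48 h continuous exposure; SRB protein stain read spectrophotometrically. Percent growth from time-zero, untreated-control and treated absorbances. GI50 is the concentration giving 50% lower net protein increase than control. Values beyond the tested range are reported as more or less than the highest or lowest concentration.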

LOX IMVI = assay: Growth inhibition of human LOXIMVI cells after 48 hrs by sulforhodamine B assay; type: functional
Outline: (§3)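 NCI 60-panel five-dose test at 10-fold dilutions, 10^-4 to 10^-8 M, with 48 h continuous exposure and SRB protein read-out. Percent growth derived from time-zero, untreated-control and treated absorbances. GI50 is the concentration where [(Ti-Tz)/(C-Tz)]×100 = 50. TGI is taken at Ti = Tz. LC50 is taken at [(Ti-Tz)/Tz]×100 = -50.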

IGROV-1 = assay: Growth inhibition of human IGROV1 cells after 48 hrs by sulforhodamine B assay; type: functional; settings: IGROV-1, 48 h; outline: as §3
SW-620 = assay: Growth inhibition of human SW620 cells after 48 hrs by sulforhodamine B assay; type: functional; settings: SW-620, 48 h; for CC50: read-out: LC50 (the source's name); outline: as §2
UO-31 = assay: Growth inhibition of human UO31 cells assessed as cell growth at 10^-5 M after 48 hrs by sulforhodamine B assay; type: functional; settings: UO-31, 48 h, read-out: Activity; outline: as §1
HOP-62 = assay: Growth inhibition of human HOP62 cells after 48 hrs by sulforhodamine B assay; type: functional; settings: HOP-62, 48 h; outline: as §3
CAKI-1 [1] = assay: Growth inhibition of human CAKI-1 cells assessed as cell growth at 10^-5 M after 48 hrs by sulforhodamine B assay; type: functional; settings: CAKI-1, 48 h, read-out: Activity
Outline: (§4)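 NCI 60-cell-line primary screen. Single concentration of 10^-5 M, 48 h incubation. End point by sulforhodamine B protein staining read spectrophotometrically. Reported as percent growth of treated cells relative to untreated control cells.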

NCI-H226 = assay: Growth inhibition of human NCI-H226 cells after 48 hrs by sulforhodamine B assay; type: functional; settings: NCI-H226, 48 h; for CC50: read-out: LC50 (the source's name)
Outline: (§5)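 NCI five-dose screen on the full 60-cell-line panel. Cells were given 10-fold dilutions from 10^-4 to 10^-8 M with continuous 48 h exposure, and growth was read by SRB staining. Percent growth was taken from time-zero, control and treated absorbances. GI50, TGI and LC50 were then derived, the GI50 being the concentration that gives a 50% lower net protein increase than control.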

OVCAR-5 [2] = assay: Growth inhibition of human OVCAR5 cells after 48 hrs by sulforhodamine B assay; type: functional; settings: OVCAR-5, 48 h; outline: as §5
[3] = biological target: DNA topoisomerase 2-alpha (Homo sapiens) (UniProt P11388); assay: Inhibition of human topoisomerase 2alpha-mediated relaxation of supercoiled pBR322 DNA at 100 uM after 30 mins by agarose gel electrophoresis relative to control
Outline: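 Human topo IIα (1 unit) with 200 ng supercoiled pBR322 in Tris-HCl pH 7.9, 50 mM NaCl, 5 mM MgCl2, 1 mM EDTA, 1 mM ATP, BSA, 30 min at 30 °C. DMSO was matched in the enzyme-only control. Stopped with EDTA; 1% agarose/TAE gel, ethidium stain, supercoiled band quantified by UV imaging. Etoposide was the positive control.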

OVCAR-5 [4] = assay: Growth inhibition of human OVCAR5 cells assessed as cell growth at 10^-5 M after 48 hrs by sulforhodamine B assay; type: functional; settings: OVCAR-5, 48 h, read-out: Activity
Outline: (§6)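 NCI 60-cell-line primary one-dose screen. Cells were exposed to a single 10^-5 M concentration for 48 h. The end point was sulforhodamine B protein staining, read spectrophotometrically. Results are reported as percent growth of treated cells relative to untreated control cells.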

MDA-MB-435 = assay: Growth inhibition of human MDA-MB-435 cells after 48 hrs by sulforhodamine B assay; type: functional; settings: MDA-MB-435, 48 h; outline: as §5
SK-MEL-5 = assay: Growth inhibition of human SK-MEL-5 cells after 48 hrs by sulforhodamine B assay; type: functional; settings: SK-MEL-5, 48 h; for CC50: read-out: LC50 (the source's name); outline: as §5
OVCAR-8 = assay: Growth inhibition of human OVCAR8 cells assessed as cell growth at 10^-5 M after 48 hrs by sulforhodamine B assay; type: functional; settings: OVCAR-8, 48 h, read-out: Activity; outline: as §6
[5] = Growth inhibition of human HCC2998 cells after 48 hrs by sulforhodamine B assay; type: functional; settings: HCC 2998, 48 h; for CC50: read-out: LC50 (the source's name); outline: as §3
HCT-15 = assay: Growth inhibition of human HCT15 cells after 48 hrs by sulforhodamine B assay; type: functional; settings: HCT-15, 48 h; outline: as §3
COLO 205 = assay: Growth inhibition of human COLO205 cells after 48 hrs by sulforhodamine B assay; type: functional; settings: COLO 205, 48 h; outline: as §3
CAKI-1 [6] = assay: Growth inhibition of human CAKI-1 cells after 48 hrs by sulforhodamine B assay; type: functional; settings: CAKI-1, 48 h; outline: as §3
K562 = assay: Growth inhibition of human K562 cells assessed as cell growth at 10^-5 M after 48 hrs by sulforhodamine B assay; type: functional; settings: K562, 48 h, read-out: Activity; outline: as §4

Sequence of DNA topoisomerase 2-alpha (Homo sapiens) (P11388 whole entry): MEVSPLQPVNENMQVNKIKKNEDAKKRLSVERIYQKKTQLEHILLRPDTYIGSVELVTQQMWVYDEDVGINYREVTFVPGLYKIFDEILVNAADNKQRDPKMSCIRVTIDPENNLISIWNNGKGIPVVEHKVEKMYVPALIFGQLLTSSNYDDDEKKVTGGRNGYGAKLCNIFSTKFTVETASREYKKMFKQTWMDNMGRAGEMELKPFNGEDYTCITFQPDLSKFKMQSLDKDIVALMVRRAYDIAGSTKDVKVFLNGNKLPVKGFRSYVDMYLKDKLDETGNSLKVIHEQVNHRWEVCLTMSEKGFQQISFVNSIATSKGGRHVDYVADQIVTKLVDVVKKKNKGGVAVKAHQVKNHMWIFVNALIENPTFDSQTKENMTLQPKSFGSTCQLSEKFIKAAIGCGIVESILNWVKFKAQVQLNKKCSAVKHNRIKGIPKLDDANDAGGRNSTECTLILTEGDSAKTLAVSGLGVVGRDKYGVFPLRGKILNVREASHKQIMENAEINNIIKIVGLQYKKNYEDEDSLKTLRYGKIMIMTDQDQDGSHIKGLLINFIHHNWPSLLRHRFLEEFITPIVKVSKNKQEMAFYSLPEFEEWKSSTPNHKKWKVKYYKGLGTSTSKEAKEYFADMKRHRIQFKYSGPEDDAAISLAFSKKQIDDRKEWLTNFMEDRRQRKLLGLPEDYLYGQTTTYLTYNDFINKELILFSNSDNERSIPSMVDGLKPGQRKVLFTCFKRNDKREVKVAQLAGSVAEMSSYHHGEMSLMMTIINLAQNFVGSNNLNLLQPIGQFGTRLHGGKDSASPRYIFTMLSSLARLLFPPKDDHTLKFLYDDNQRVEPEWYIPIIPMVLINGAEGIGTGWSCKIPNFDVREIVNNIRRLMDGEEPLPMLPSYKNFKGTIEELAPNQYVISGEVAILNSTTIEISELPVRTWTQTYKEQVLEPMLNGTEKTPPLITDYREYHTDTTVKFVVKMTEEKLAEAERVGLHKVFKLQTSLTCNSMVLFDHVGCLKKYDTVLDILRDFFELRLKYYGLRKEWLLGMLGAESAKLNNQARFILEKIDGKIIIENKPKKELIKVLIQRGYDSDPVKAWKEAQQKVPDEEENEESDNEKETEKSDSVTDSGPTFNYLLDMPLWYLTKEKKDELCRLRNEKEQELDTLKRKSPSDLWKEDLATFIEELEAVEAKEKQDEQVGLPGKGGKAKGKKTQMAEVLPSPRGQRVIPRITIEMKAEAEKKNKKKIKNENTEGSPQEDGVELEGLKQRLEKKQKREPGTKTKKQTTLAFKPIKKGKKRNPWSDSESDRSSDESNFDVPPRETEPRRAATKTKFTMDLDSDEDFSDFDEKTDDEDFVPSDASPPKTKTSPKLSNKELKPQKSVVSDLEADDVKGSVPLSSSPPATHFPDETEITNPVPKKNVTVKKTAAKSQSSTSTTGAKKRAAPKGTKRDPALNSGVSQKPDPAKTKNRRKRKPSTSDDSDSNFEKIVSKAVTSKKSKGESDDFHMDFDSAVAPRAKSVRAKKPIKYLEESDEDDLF

**Q.** Which results are given for `O=C(CN1CCN(c2cc3c(cc2F)c(=O)c(C(=O)O)cn3C2CC2)CC1)Nc1ccc(C(=O)/C=C/c2ccccc2)cc1`?
**A.** growth at 10 µM (UACC-257): 61.1%; GI50 (SNB-75): 3.22 µM; TGI (SNB-75): > 100 µM; CC50 (SNB-75): > 100 µM; GI50 (LOX IMVI): 2.32 µM; LC50 (concentration killing 50% of starting cells) (LOX IMVI): > 100 µM; TGI (LOX IMVI): > 100 µM; GI50 (IGROV-1): 3.67 µM; LC50 (concentration giving 50% net cell kill) (IGROV-1): > 100 µM; TGI (IGROV-1): > 100 µM; GI50 (SW-620): 3.8 µM; TGI (SW-620): > 100 µM; CC50 (SW-620): > 100 µM; growth at 10 µM (UO-31): 45%; GI50 (HOP-62): 4.46 µM; LC50 (concentration killing 50% of starting cells) (HOP-62): > 100 µM; TGI (HOP-62): > 100 µM; growth at 10 µM (CAKI-1 [1]): 73.1%; GI50 (NCI-H226): 6.83 µM; TGI (NCI-H226): > 100 µM; CC50 (NCI-H226): > 100 µM; GI50 (OVCAR-5 [2]): 5.35 µM; LC50 (OVCAR-5 [2]): > 100 µM; TGI (OVCAR-5 [2]): > 100 µM; inhibition [3]: 35.7%; growth at 10 µM (OVCAR-5 [4]): 82.6%; GI50 (MDA-MB-435): 2.94 µM; LC50 (MDA-MB-435): > 100 µM; TGI (MDA-MB-435): > 100 µM; GI50 (SK-MEL-5): 2.74 µM; TGI (SK-MEL-5): 13 µM; CC50 (SK-MEL-5): > 100 µM; growth at 10 µM (OVCAR-8): 6.3%; GI50 [5]: 39.6 µM; TGI [5]: > 100 µM; CC50 [5]: > 100 µM; GI50 (HCT-15): 3.68 µM; LC50 (concentration giving 50% net cell kill) (HCT-15): > 100 µM; TGI (HCT-15): > 100 µM; GI50 (COLO 205): 36.3 µM; LC50 (lethal concentration, 50% net cell kill) (COLO 205): > 100 µM; TGI (COLO 205): > 100 µM; GI50 (CAKI-1 [6]): 1.76 µM; LC50 (concentration killing 50% of starting cells) (CAKI-1 [6]): > 100 µM; TGI (CAKI-1 [6]): 5.32 µM; growth at 10 µM (K562): 14.2%

**Q.** Which results are given for `COc1cc(/C=C/C(=O)c2ccc(NC(=O)CN3CCN(c4cc5c(cc4F)c(=O)c(C(=O)O)cn5C4CC4)CC3)cc2)cc(OC)c1OC`?
**A.** growth at 10 µM (UACC-257): 30.8%; GI50 (SNB-75): 5.75 µM; TGI (SNB-75): > 100 µM; CC50 (SNB-75): > 100 µM; GI50 (LOX IMVI): 0.53 µM; LC50 (concentration killing 50% of starting cells) (LOX IMVI): > 100 µM; TGI (LOX IMVI): 2.65 µM; GI50 (IGROV-1): 0.4 µM; LC50 (concentration giving 50% net cell kill) (IGROV-1): 8.43 µM; TGI (IGROV-1): 1.72 µM; GI50 (SW-620): 0.42 µM; TGI (SW-620): 3.2 µM; CC50 (SW-620): > 100 µM; growth at 10 µM (UO-31): 2.96%; GI50 (HOP-62): 0.36 µM; LC50 (concentration killing 50% of starting cells) (HOP-62): 56.9 µM; TGI (HOP-62): 11.4 µM; growth at 10 µM (CAKI-1 [1]): 57.2%; GI50 (NCI-H226): 0.95 µM; TGI (NCI-H226): 26 µM; CC50 (NCI-H226): > 100 µM; GI50 (OVCAR-5 [2]): 1.87 µM; LC50 (OVCAR-5 [2]): > 100 µM; TGI (OVCAR-5 [2]): 7.36 µM; inhibition [3]: 5.2%; growth at 10 µM (OVCAR-5 [4]): 16.9%; GI50 (MDA-MB-435): 0.3 µM; LC50 (MDA-MB-435): > 100 µM; TGI (MDA-MB-435): 1.7 µM; GI50 (SK-MEL-5): 1.06 µM; TGI (SK-MEL-5): 4.06 µM; CC50 (SK-MEL-5): > 100 µM; growth at 10 µM (OVCAR-8): 4.74%; GI50 [5]: 2.76 µM; TGI [5]: 11.4 µM; CC50 [5]: > 100 µM; GI50 (HCT-15): 0.45 µM; LC50 (concentration giving 50% net cell kill) (HCT-15): > 100 µM; TGI (HCT-15): > 100 µM; GI50 (COLO 205): 1.62 µM; LC50 (lethal concentration, 50% net cell kill) (COLO 205): > 100 µM; TGI (COLO 205): 15.4 µM; GI50 (CAKI-1 [6]): 1.13 µM; LC50 (concentration killing 50% of starting cells) (CAKI-1 [6]): > 100 µM; TGI (CAKI-1 [6]): > 100 µM; growth at 10 µM (K562): 1.66%
